Experimental findings from ChEMBL document CHEMBL4808165, “Design of Thioether Cyclic Peptide Scaffolds with Passive Permeability and Oral Exposure” (J Med Chem, 2021) are described below.

Data set [1] can be described thus: Apparent permeability across apical to basolateral membrane in MDCKII-LE cells measured after 120 mins by RapidFire-MS analysis. Conditions: dog, MDCK. Type of data set: ADME, cell-based, Canis lupus familiaris. In outline:
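MDCK-LE (low efflux) cells seeded at about 265,000 cells/cm² on Transwells and cultured 4 days. Apical-to-basal transport run in triplicate at 10 μM in HBSS/10 mM HEPES pH 7.4 with 0.02% BSA, 120 min at 37 °C without shaking. Bestatin used as integrity marker. Donor and acceptor quantified by MS against glyburide internal standard. Papp and % recovery calculated.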

Data set [2] can be described thus: Aqueous solubility of the compound at pH 6.8. Conditions: buffer. Format: physicochemical. In outline:
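Thermodynamic (equilibrium) solubility. 10 mM DMSO stock dried down, then pH 6.8 phosphate buffer added to a target of 1 mM. Shaken at 1350 rpm at ambient temperature for 16–24 h. Supernatant centrifuged twice, diluted 200-fold and quantified by RapidFire-MS/MS against a 4-point calibration curve.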

Data set [3] in a line: Half life in Sprague-Dawley rat at 5 mg/kg, po or 0.5 mg/kg, iv measured up to 24 hrs by HPLC-MS/MS analysis. Conditions: in vivo. Format: ADME, organism-based. The gist of the method:
(§1)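 Rat dosing in PEG300:20% Solutol/PBS (10:25:65). IV into a jugular cannula at 0.5 mg/kg (1 mg/kg for some analogues), 1 mL/kg. PO by gavage at 5 mg/kg from a 0.5 mg/mL solution. Blood drawn via jugular cannula at 5 min (IV only), 15 min, 0.5, 1, 2, 4, 7 and 24 h. Plasma analysed by HPLC-MS/MS. Parameters from noncompartmental analysis.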

The nature of data set [4]: Oral bioavailability in Sprague-Dawley rat at 5 mg/kg measured up to 24 hrs by HPLC-MS/MS analysis. Type of data set: ADME, organism-based. Conditions: in vivo. The gist of the method:
as §1

Data set [5] in a line: Clearance in human liver microsomes measured up to 30 mins in presence of NADPH by HPLC-MS/MS analysis. Conditions: read-out: CLH. Type of data set: ADME, Microsome. In outline: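 Human liver microsomes at 1.25 mg/mL protein in phosphate buffer pH 7.4. Test article at 10 μM, shaken at 37 °C. Reaction started with 2 mM NADPH/4 mM MgCl₂. Aliquots taken at 0, 5, 15 and 30 min and quenched with acetonitrile containing glibenclamide. Parent remaining measured by LC-MS/MS. Elimination rate constant converted to in vitro clearance.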
(In general: Liver microsomes are a subcellular fraction often used to study metabolism.)

A short description of data set [6]: 1-Octanol/phosphate buffered-saline distribution coefficient, logD of compound at pH 7.4 measured after 4 hrs by LC-MS analysis. Type of data set: physicochemical. The gist of the method: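 PBS pH 7.4 and 1-octanol, each pre-saturated with the other. 10 mM DMSO stock, dispensed with an internal reference compound in triplicate and dried. Residue shaken in octanol plus buffer for at least 4 h, then centrifuged to separate phases. Both phases quantified by LC-MS/MS. Log D taken from the phase peak-area ratio, normalised to internal standard.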

A short description of data set [7]: Clearance in Sprague-Dawley rat at 5 mg/kg, po or 0.5 mg/kg, iv measured up to 24 hrs by HPLC-MS/MS analysis. Type of data set: ADME, organism-based. Conditions: in vivo. In outline: as §1
A short description of data set [8]: Clearance in Sprague-Dawley rat liver microsomes measured up to 30 mins in presence of NADPH by HPLC-MS/MS analysis. Type of data set: ADME, Microsome. Conditions: read-out: CLH.
The nature of data set [9]: AUC in Sprague-Dawley rat systemic circulation at 5 mg/kg, po or 0.5 mg/kg, iv measured up to 24 hrs by HPLC-MS/MS analysis. Type of data set: ADME, organism-based. Further details: dose 5 mg/kg, time <=24. In outline: as §1
Data set [10] in a line: Cmax in Sprague-Dawley rat systemic circulation at 5 mg/kg, po or 0.5 mg/kg, iv measured up to 24 hrs by HPLC-MS/MS analysis. Format: ADME, organism-based. Further details: dose 5 mg/kg, time <=24. In outline: as §1
Data set [11] can be described thus: Volume of distribution at steady state in Sprague-Dawley rat at 5 mg/kg, po or 0.5 mg/kg, iv measured up to 24 hrs by HPLC-MS/MS analysis. Format: ADME, organism-based. Conditions: in vivo, read-out: Vdss. The gist of the method:
as §1

Structures are written as SMILES. Values after ≈ are worked out from the molar mass of the structure shown. Positions of bridges follow the written chain, without caps; N, C: chain ends. Non-standard residues stand in square brackets, D forms with d. Residues, ends and D or L forms follow the SMILES beside them. NMeNle = CCCC[C@H](NC)C(=O)O; Nle = CCCC[C@H](N)C(=O)O

By Papp A→B is commonly meant how fast a substance crosses the layer from the apical side. Broadly, the solubility is the dissolved amount per volume that the medium holds. Read a low solubility as a poorly soluble substance. For orientation: half-life means how long it takes for the measured level to halve. A lower half-life goes with rapid decline. One may read the bioavailability as the share of a dose that reaches the circulation, judged against a reference dose that is usually intravenous. Higher therefore signals much systemic uptake. In general, logD refers to the decadic logarithm of the distribution of all forms, ionised or not, between an organic phase and buffer at a given pH. Read a high logD as higher lipophilicity. `CCCC[C@@H]1NC(=O)[C@H](Cc2ccccc2)NC(=O)CSC[C@H](C(=O)NC)NC(=O)[C@H](CCCC)NC(=O)[C@H](CCCC)NC(=O)[C@H](CCCC)NC1=O`: the Papp A→B at 2 h in data set [1] worked out at 0.6 ×10⁻⁶ cm/s. In data set [2], this compound showed a solubility of less than 4 µM. Further, the half-life in data set [3] was 18 min. For the same compound, the bioavailability in [4] is less than 1%. Also, the microsomal CLint in [5] and in data set [8] was not below 350 µL/min/mg throughout. In data set [6], this compound had a pH-dependent lipophilicity (logD) at 4 h of 3.6. The clearance in [7] was determined as 702 mL/min/kg.

What is called AUC is the area under the concentration-time curve, a measure of exposure. A higher AUC goes with high exposure. Broadly, the Cmax is the maximum level reached in the sampled fluid or tissue. Take `CCCC[C@@H]1NC(=O)[C@H](Cc2ccccc2)NC(=O)CSC[C@@H](C(=O)NC)NC(=O)[C@H](CCCC)N(C)C(=O)[C@H](CCCC)N(C)C(=O)[C@H](CCCC)N(C)C(=O)[C@H](CCCC)NC(=O)[C@H](CCCC)N(C)C1=O` ({CH2CO}-F[Nle][NMeNle][Nle][NMeNle][NMeNle][NMeNle]C-NHMe; thioether N-8): the Papp A→B at 2 h in [1] is less than 0.35 ×10⁻⁶ cm/s. In [2], this compound showed a solubility of less than 4 µM. In addition, the bioavailability in data set [4] stood at 17%. Besides, the microsomal CLint in data set [5] and in data set [8] was not below 120 µL/min/mg in each case. In data set [6], this compound showed a log distribution coefficient (logD) at 4 h of 6.1. The same compound showed an AUC at 24 h in [9] of 1.08 µM·h. The compound also came in with a clearance in data set [7] of 12 mL/min/kg. The compound also registered a maximum concentration (Cmax) in data set [10] of 436 nM.

Regarding `CCCC[C@@H]1NC(=O)[C@H](CCCC)NC(=O)[C@H](CCCC)NC(=O)[C@@H](Cc2ccccc2)NC(=O)CSC[C@H](C(=O)NC)NC(=O)[C@H](CCCC)NC1=O`, the apparent permeability from apical to basolateral (Papp A→B) at 2 h in [1] is 0.4 ×10⁻⁶ cm/s. The concentration in solution in data set [2] (solubility) was 5 µM (≈ 3.87 µg/mL). Also, the microsomal CLint in [5] and in data set [8] was not below 350 µL/min/mg each time. Besides, in [6], the pH-dependent lipophilicity (logD) at 4 h was determined as 3.6.

With `CCCC[C@@H]1NC(=O)[C@H](CCCC)N(C)C(=O)[C@H](CCCC)NC(=O)[C@H](Cc2ccccc2)N(C)C(=O)[C@H]([C@@H](C)O)NC(=O)[C@H](CCCC)N(C)C(=O)[C@@H](Cc2ccccc2)NC(=O)CSC[C@@H](C(=O)NC)NC1=O`, in [1], the apical-to-basolateral permeability (Papp A→B) at 2 h is less than 0.35 ×10⁻⁶ cm/s. The solubility in [2] is less than 4 µM. This compound also yielded a bioavailability in [4] of 13%. Moreover, the microsomal CLint in data set [5] and in [8] was not below 120 µL/min/mg throughout. In data set [6], this compound yielded a logD at 4 h of 5.2. In data set [9], the AUC at 24 h was 0.372 µM·h. The clearance in [7] was found to be 28.4 mL/min/kg. The compound further had a maximum concentration (Cmax) in data set [10] of 161 nM.

As to `CCCC[C@@H]1NC(=O)[C@H](CCCC)N(C)C(=O)[C@H](CCCC)NC(=O)[C@H](CCCC)N(C)C(=O)[C@@H](Cc2ccccc2)NC(=O)CSC[C@H](C(=O)NC)NC1=O`, in [1], the Papp A→B at 2 h amounted to 1.5 ×10⁻⁶ cm/s. Besides, in data set [2], the concentration in solution (solubility) came to 18 µM (≈ 14.4 µg/mL). The microsomal CLint in data set [5] and in data set [8] was not below 350 µL/min/mg throughout. The same compound returned a pH-dependent lipophilicity (logD) at 4 h in [6] of 4.2.

As for `CCCC[C@@H]1NC(=O)[C@H](CCCC)NC(=O)[C@H]2CCCN2C(=O)[C@H](CCCC)NC(=O)[C@H](Cc2ccccc2)NC(=O)CSC[C@H](C(=O)NC)NC(=O)[C@H](CCCC)NC1=O`, in data set [1], the apical-to-basolateral permeability (Papp A→B) at 2 h came out at 0.2 ×10⁻⁶ cm/s. For the same compound, in data set [2], the concentration in solution (solubility) came to 9 µM (≈ 7.84 µg/mL). The half-life in [3] is 4.8 min. In data set [4], this compound yielded a bioavailability of less than 1%. Besides, the Vd in [11] stood at 0.2 L/kg. Also, the microsomal CLint in data set [5] and in data set [8] was not below 480 µL/min/mg in each case. Besides, in data set [6], the pH-dependent lipophilicity (logD) at 4 h was determined as 3.7. The clearance in data set [7] turned out to be 72 mL/min/kg.

In the case of `CCCC[C@@H]1NC(=O)[C@H](CCCC)N(C)C(=O)[C@H](CCCC)NC(=O)[C@H](CCCC)N(C)C(=O)[C@H](CCCC)NC(=O)[C@H](CCCC)N(C)C(=O)[C@@H](Cc2ccccc2)NC(=O)CSC[C@@H](C(=O)NC)NC1=O`, the apical-to-basolateral permeability (Papp A→B) at 2 h in [1] is less than 0.35 ×10⁻⁶ cm/s. Also, the solubility in data set [2] was less than 4 µM. Moreover, in [4], the bioavailability turned out to be 54%. Further, the microsomal CLint in [5] and in [8] was not below 120 µL/min/mg in each case. The same compound returned a logD at 4 h in data set [6] of 6. This compound returned an AUC at 24 h in [9] of 1.27 µM·h. For the same compound, the clearance in data set [7] came out at 33 mL/min/kg. In data set [10], this compound displayed a Cmax of 411 nM.
